Test results taken from paper PMC3004996 (Bioconjugate chemistry, 2010).
Read-outs that look alike come from different tables or passages of the source. Bridge positions count the residues as written; N and C are the ends. Ends that are not written are not given here. Peptide text beside a SMILES is read from it. * marks the point of attachment. DOTA = O=C(O)CN1CCN(CC(=O)O)CCN(CC(=O)*)CCN(CC(=O)O)CC1

Key:
[1] = incubation in serum for 24 h; cited from earlier work
U87MG tumor xenografts = settings: cited from earlier work
[2] = 1 hr after injection into mice; cited from earlier work
[3] = target: integrin αvβ3 (Homo sapiens) (UniProt P06756); settings: cited from earlier work
Sequence of integrin αvβ3 (Homo sapiens) (P06756 31-1048, chain 1 of 2): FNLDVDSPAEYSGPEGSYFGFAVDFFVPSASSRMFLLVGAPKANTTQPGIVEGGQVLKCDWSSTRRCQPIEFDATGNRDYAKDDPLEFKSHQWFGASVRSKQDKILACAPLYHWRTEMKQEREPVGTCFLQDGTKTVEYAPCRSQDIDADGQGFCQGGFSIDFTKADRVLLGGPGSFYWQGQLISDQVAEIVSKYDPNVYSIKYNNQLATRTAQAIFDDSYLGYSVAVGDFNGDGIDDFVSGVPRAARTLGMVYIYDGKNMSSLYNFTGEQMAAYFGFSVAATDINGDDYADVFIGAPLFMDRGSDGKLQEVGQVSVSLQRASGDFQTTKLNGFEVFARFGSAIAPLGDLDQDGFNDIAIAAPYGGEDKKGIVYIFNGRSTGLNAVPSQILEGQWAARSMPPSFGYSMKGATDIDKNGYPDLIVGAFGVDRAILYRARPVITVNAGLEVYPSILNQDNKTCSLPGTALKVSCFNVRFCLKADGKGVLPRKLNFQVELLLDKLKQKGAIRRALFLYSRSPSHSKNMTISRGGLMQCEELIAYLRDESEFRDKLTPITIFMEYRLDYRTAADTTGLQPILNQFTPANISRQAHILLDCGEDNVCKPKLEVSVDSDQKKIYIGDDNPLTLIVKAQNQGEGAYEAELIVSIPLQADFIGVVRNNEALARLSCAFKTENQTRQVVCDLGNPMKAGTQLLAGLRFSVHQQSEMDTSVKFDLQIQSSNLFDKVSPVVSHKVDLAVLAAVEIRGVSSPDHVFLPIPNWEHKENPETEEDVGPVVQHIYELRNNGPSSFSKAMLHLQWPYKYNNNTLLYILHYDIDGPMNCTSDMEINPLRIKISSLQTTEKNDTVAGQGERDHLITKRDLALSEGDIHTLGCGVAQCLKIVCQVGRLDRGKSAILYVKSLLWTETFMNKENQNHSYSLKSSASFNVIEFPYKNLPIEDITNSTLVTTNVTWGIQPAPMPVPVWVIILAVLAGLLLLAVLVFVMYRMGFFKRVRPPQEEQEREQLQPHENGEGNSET
Sequence of integrin αvβ3 (Homo sapiens) (P05106 27-788, chain 2 of 2, further chain): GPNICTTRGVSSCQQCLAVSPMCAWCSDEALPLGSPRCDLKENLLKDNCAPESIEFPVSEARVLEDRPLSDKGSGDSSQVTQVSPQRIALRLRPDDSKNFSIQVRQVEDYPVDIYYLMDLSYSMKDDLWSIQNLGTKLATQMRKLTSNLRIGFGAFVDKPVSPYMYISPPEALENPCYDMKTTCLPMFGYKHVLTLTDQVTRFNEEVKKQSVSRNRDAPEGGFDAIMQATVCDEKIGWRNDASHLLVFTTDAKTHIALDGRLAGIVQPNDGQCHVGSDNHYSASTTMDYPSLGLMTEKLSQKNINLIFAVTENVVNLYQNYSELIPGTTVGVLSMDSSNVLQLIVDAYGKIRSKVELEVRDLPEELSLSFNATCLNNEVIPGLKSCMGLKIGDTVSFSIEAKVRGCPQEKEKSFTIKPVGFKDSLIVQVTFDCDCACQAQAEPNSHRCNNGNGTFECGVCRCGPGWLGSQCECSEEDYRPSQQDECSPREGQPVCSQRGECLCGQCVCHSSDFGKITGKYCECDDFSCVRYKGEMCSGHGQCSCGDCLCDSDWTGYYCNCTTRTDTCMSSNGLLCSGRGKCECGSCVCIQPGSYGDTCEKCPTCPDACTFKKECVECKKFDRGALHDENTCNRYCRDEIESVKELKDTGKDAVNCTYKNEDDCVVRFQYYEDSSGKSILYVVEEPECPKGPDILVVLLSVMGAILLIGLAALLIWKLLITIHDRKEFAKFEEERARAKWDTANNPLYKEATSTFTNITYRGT

[4] = In vivo biodistribution, gamma counting of dissected tissue; settings: nude (nu/nu), mouse, iv, 100 uCi, total radioactivity
Outline: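 U87MG xenograft-bearing anesthetized nude mice received ~100 μCi (~0.5 nmol) of 64Cu/Cy5.5 dual-labelled test peptide by tail vein. They were euthanized at 1, 4 and 24 hr. Dissected tissues were weighed and gamma counted, calibrated against a pre-measured tracer aliquot, and normalized to whole body weight and residual tail activity. Values are %ID/g, mean and standard deviation of three mice.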

[5] = Stability in mouse serum, radio-HPLC; type: in vitro ADME; settings: 50% mouse serum, 37 °C
[6] = MicroPET imaging of MDA-MB-435 xenografts; type: in vivo; settings: female, athymic nude (nu/nu), mouse, tumor (MDA-MB-435 xenograft), iv, total radioactivity
Outline: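 MDA-MB-435 cells were grown in Leibovitz L-15 with 10% FBS, and 5 × 10⁶ cells in PBS were implanted subcutaneously in the shoulder of 4-6-week female nude mice. At 8-10 mm tumor diameter, mice (n ≥ 3) received ~100 μCi (~0.5 nmol) labelled probe by tail vein. Imaging used microPET with 3 or 5 min static scans. ROI counts/g/min were converted to %ID/g assuming 1 g/mL, without attenuation correction. Blocking groups were co-injected with 330 μg unlabelled c(RGDyK).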

[7] = In vivo metabolite analysis; design: species or system mouse; settings: radio-HPLC and gamma counting
Outline: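 Female athymic nude mice bearing subcutaneous shoulder U87MG xenografts (~10⁷ cells; tumors 8–10 mm) were anesthetized and given 200–400 μCi of ⁶⁴Cu-labeled test peptide by tail vein, then euthanized. Blood and tumor were suspended in ~500 μL PBS plus 500–1000 μL DMF and homogenized by mortar and pestle. Homogenates were passed through a 0.2 μm filter. Filtrates were run on reversed-phase HPLC, with 30 s fractions gamma-counted (cpm).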

U87MG cells = experiment: Cell binding and uptake study; type: cell-based, human; settings: 5 × 10^5 U87MG cells, 1 μg c(RGDyK), 37 °C, 30, 60, 120 min
Outline: (§1)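 Cells were suspended in integrin binding buffer (25 mM Tris pH 7.4, 150 mM NaCl, 2 mM CaCl₂, 1 mM MgCl₂, 1 mM MnCl₂, 0.1% BSA). They were incubated with the ⁶⁴Cu-labeled test peptide at 1.5 μCi/tube, with or without c(RGDyK). Cells were then washed three times with chilled PBS, pelleted and gamma-counted. Uptake is % of added radioactivity, in triplicate. U87MG were maintained in DMEM and MDA-MB-435 in L-15, each with 10% heat-inactivated FBS.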

MDA-MB-435 cells = experiment: Cell binding and uptake study; type: cell-based, human; settings: 5 × 10^5 MDA-MB-435 cells, 37 °C, 30, 60, 120 min
Outline: as §1

αvβ3 integrin = αvβ3 integrin (Homo sapiens, UniProt P05106+P06756); settings: read-out: KD for αvβ3 integrin; cited from earlier work
Sequence of αvβ3 integrin (P06756 31-889 limits assumed): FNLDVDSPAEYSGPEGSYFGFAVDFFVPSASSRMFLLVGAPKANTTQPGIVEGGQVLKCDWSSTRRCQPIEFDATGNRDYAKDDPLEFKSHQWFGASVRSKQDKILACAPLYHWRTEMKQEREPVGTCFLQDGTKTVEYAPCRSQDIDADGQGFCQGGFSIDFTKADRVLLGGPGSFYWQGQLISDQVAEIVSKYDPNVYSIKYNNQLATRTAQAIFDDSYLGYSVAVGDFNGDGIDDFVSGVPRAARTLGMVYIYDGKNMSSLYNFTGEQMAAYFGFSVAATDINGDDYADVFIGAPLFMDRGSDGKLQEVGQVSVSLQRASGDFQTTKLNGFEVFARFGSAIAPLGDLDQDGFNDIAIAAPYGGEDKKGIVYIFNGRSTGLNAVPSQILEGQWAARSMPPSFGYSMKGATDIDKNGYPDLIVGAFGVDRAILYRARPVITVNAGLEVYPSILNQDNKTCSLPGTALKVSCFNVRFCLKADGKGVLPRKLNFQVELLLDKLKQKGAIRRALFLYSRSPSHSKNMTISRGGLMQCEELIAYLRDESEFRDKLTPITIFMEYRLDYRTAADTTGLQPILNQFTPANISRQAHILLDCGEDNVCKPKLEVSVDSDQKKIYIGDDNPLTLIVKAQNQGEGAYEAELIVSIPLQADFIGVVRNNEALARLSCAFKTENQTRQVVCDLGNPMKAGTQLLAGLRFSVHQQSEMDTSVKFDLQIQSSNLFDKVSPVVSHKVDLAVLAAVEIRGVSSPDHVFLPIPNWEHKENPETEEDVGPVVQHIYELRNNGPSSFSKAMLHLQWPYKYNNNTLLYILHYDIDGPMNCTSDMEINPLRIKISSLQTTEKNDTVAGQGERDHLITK
Sequence of αvβ3 integrin (P06756 891-1048 partner limits assumed): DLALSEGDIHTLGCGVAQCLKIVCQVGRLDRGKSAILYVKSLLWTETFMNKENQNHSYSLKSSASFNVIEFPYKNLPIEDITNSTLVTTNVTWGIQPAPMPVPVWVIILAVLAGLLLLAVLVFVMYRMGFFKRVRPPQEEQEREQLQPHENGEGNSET
Sequence of αvβ3 integrin (P05106 27-788): as the sequence (P05106 27-788, chain 2 of 2, further chain) above

Sequence of echistatin (P17347 131-179): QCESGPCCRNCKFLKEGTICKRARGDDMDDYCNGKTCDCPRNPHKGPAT

## CC(C)C[C@@H]1NC(=O)[C@@H]2CSSC[C@@H](C(=O)NCC(N)=O)NC(=O)[C@H](Cc3ccccc3)NC(=O)CNC(=O)[C@H](CC(N)=O)NC(=O)[C@@H]3CCCN3C(=O)CNC(=O)[C@@H]3CSSC[C@H](NC(=O)[C@H](CO)NC(=O)[C@H]([C@@H](C)O)NC(=O)[C@@H]4CCCN4C(=O)[C@H](C)NC(=O)[C@H](Cc4c[nH]c5ccccc45)NC(=O)[C@H](CC(=O)O)NC(=O)CNC(=O)[C@H](CCCNC(=N)N)NC(=O)CNC(=O)[C@H](CCC(N)=O)NC(=O)[C@@H]4CCCN4C(=O)[C@@H](NC(=O)CNC(=O)CN4CCN(CC(=O)O)CCN(CC(=O)O)CCN(CC(=O)O)CC4)CSSC[C@H](NC(=O)CNC(=O)[C@H](C)NC1=O)C(=O)N[C@@H](C(C)C)C(=O)N3)C(=O)N[C@@H](CO)C(=O)N[C@@H](CCC(N)=O)C(=O)N[C@@H](CC(=O)O)C(=O)N[C@@H](CO)C(=O)N[C@@H](CC(=O)O)C(=O)N2 [^64Cu-DOTA-2.5D, metal not drawn] ({DOTA}-GCPQGRGDWAPTSCSQDSDCLAGCVCGPNGFCG-NH2; disulfide 2-24, 14-26, 20-32)
[1]
  Stability in serum: only minimal fragmentation
U87MG tumor xenografts; 1 to 4 hr post injection, previously observed
  Liver uptake: 1-2 %ID/g
U87MG tumor xenografts; 1 hr post injection
  Kidney uptake: 8.08 ± 0.67 %ID/g
U87MG tumor xenografts; 4 hr post injection
  Kidney uptake: 2.69 ± 0.48 %ID/g
U87MG tumor xenografts; 24 hr post injection
  Kidney uptake: 1.25 ± 0.11 %ID/g
[2]
  In vivo metabolic stability in blood, tumor and kidneys: recovered intact

## echistatin (from UniProt P17347)
[3]
  Kd: 0.4 nM

## CCN1C(=CC=CC=CC2=[N+](CCCCCC(=O)NCCCC[C@H](NC(=O)CN3CCN(CC(=O)O)CCN(CC(=O)O)CCN(CC(=O)O)CC3)C(=O)NCC(=O)NCC(=O)N[C@@H](Cc3ccc(O)cc3)C(=O)NCC(=O)N[C@H]3CSSC[C@@H]4NC(=O)CNC(=O)[C@H](C)NC(=O)[C@H](CC(C)C)NC(=O)[C@@H]5CSSC[C@@H](C(=O)NCC(N)=O)NC(=O)[C@H](Cc6ccccc6)NC(=O)CNC(=O)[C@H](CC(N)=O)NC(=O)[C@@H]6CCCN6C(=O)CNC(=O)[C@H](CSSC[C@H](NC(=O)[C@H](CO)NC(=O)[C@H]([C@@H](C)O)NC(=O)[C@@H]6CCCN6C(=O)[C@H](C)NC(=O)[C@H](Cc6c[nH]c7ccccc67)NC(=O)[C@H](CC(=O)O)NC(=O)CNC(=O)[C@H](CCCNC(=N)N)NC(=O)CNC(=O)[C@H](CCC(N)=O)NC(=O)[C@@H]6CCCN6C3=O)C(=O)N[C@@H](CO)C(=O)N[C@@H](CCC(N)=O)C(=O)N[C@@H](CC(=O)O)C(=O)N[C@@H](CO)C(=O)N[C@@H](CC(=O)O)C(=O)N5)NC(=O)[C@H](C(C)C)NC4=O)c3ccc4c(S(=O)(=O)[O-])cc(S(=O)(=O)O)cc4c3C2(C)C)C(C)(C)c2c1ccc1c(S(=O)(=O)O)cc(S(=O)(=O)O)cc21 (single isomer, unassigned) [^64Cu-DOTA/Cy5.5-2.5D, ^64Cu-DOTA-Lys(Cy5.5)-Gly-Gly-Tyr-2.5D, metal not drawn]
[4]; kidney, Kidney uptake, for 1-4 hr post injection, approximate
  tissue uptake: ~80 %ID/g
[4]; liver, Liver uptake, at 1-24 hr post injection
  tissue uptake: 4 to 7 %ID/g
[4]; liver, Liver uptake, at 1 and 4 hr post injection
  tissue uptake: 4 to 7 %ID/g
[5]; 1 hr
  Stability in mouse serum: minimal probe degradation
[5]; 24 hr
  Stability in mouse serum: intact probe was unrecoverable
[6]; 100 uCi
  tissue uptake at 1 h: 1.33 ± 0.02 %ID/g
  tissue uptake at 24 h: 1.01 ± 0.1 %ID/g
[6]
  tissue uptake at 1 h: 0.82 ± 0.05 %ID/g
  tissue uptake at 24 h: 0.6 ± 0.09 %ID/g
[7]; U87MG tumor 1 hr post injection
  In vivo metabolic stability in tumor: significant breakdown of probe
[7]; kidney 1 hr post injection
  In vivo metabolic stability in kidney: intact probe was not able to be recovered
[7]; liver 1 hr post injection
  In vivo metabolic stability in liver: intact probe was not able to be recovered
U87MG cells
  Cell binding and uptake with excess c(RGDyK): blocked
MDA-MB-435 cells; 1 μg c(RGDyK)
  Cell binding and uptake with excess c(RGDyK): blocked
MDA-MB-435 cells; 1.5 μCi/tube, IBB, gamma counter, triplicate
  Cell binding and uptake, versus U87MG cells: lower levels of probe uptake

## ECESGPCCRNCKFLKEGTICKRARGDDMDDYCNGKTCDCPRNPHKGPAT (disulfide 2-11, 7-32, 8-37, 20-39 (inferred)) [Echistatin]
αvβ3 integrin
  Kd: ~0.4 nM
